Laboratory results published in ChEMBL document CHEMBL2062427, “Synthesis, chemical reactivity as Michael acceptors, and biological potency of monocyclic cyanoenones, novel and highly potent anti-inflammatory and cytoprotective agents” (J Med Chem, 2012).
Active and inactive are the calls of the source. The rule behind the calls is not given here.

Legend:
RAW264.7 [1] = assay: Antiinflammatory activity in mouse RAW264.7 cells assessed as inhibition of IFNgamma-stimulated NO production pretreated for 2 hrs before IFNgamma challenge measured after 24 hrs by Griess reaction; type: functional, cell-based
In short: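 RAW 264.7 cells seeded at 30,000/well in triplicate; next day pre-treated 2 h with DMSO or 2-fold serial dilutions (0–200 nM or 0–10 µM), then IFN-γ 20 ng/mL for 24 h. Medium NO by Griess; viability by WST-1. IC50 from suppression of IFN-γ-induced NO normalized to viability; mean of three independent experiments, SD.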

[2] = biological target: NAD(P)H dehydrogenase [quinone] 1 (Mus musculus) (UniProt Q64669); assay: Induction of NQO1 activity in mouse Hepa-1c1c7 cells assessed as concentration require to double the specific enzyme activity after 48 hrs; type: cell-based
In short: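 Hepa1c1c7 cells, 10,000/well, grown 24 h, then exposed to serial dilutions for 48 h. Potency expressed as concentration doubling NQO1 specific enzyme activity (CD).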

[3] = Cytotoxicity against C57BL/6 mouse BMDM cells assessed as LDH release after 24 hrs; type: cell-based; settings: bone marrow-derived macrophages (BMDM cells)
In short: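 Macrophages exposed to compound without LPS for 24 h; culture supernatant assayed for % LDH released as cell-death measure. Averages of 2 independent experiments, SD.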

RAW264.7 [4] = assay: Ratio of CDDO IC50 to compound IC50 for antiinflammatory activity in mouse RAW264.7 cells assessed as inhibition of IFNgamma-stimulated NO production; type: functional
BMDM [5] = assay: Antiinflammatory activity in C57BL/6 mouse BMDM cells assessed as inhibition of LPS-stimulated […] production at 0.5 uM pretreated for 1 hr before LPS challenge after 8 to 24 hrs by immunoassay; type: functional, cell-based
In short: (§1)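 Macrophages given compound at 0.5 µM; LPS 100 ng/mL added 1 h after start of compound treatment, for 8 h or 24 h. Supernatants collected at 8 or 24 h and assayed for LDH release (% released, cell death), TNF-α or IL-1β (pg/mL). Averages of 2 independent experiments, SD.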

[6] = Induction of apoptosis in LPS-stimulated C57BL/6 mouse BMDM cells assessed as LDH release at 0.5 uM pretreated for 1 hr before LPS challenge after 8 hrs; type: cell-based; in short: as §1
BMDM [7] = assay: Antiinflammatory activity in C57BL/6 mouse BMDM cells assessed as inhibition of LPS-stimulated TNFalpha production at 0.5 uM pretreated for 1 hr before LPS challenge after 8 to 24 hrs by immunoassay; type: functional, cell-based; in short: as §1
BMDM [8] = assay: Antiinflammatory activity in C57BL/6 mouse BMDM cells assessed as inhibition of LPS-stimulated TNFalpha production at 0.1 uM pretreated for 1 hr before LPS challenge after 8 to 24 hrs by immunoassay; type: functional, cell-based
In short: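 Macrophages pretreated with compound, then given LPS (100 ng/mL) 1 h after the start of compound exposure for 8 h or 24 h. Culture supernatants were collected at 8 h or 24 h and assayed for secreted TNF-α (pg/mL). Controls were untreated cells and cells given compound without LPS (24 h). Averages of 2 independent experiments; error is standard deviation.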

[9] = Induction of apoptosis in LPS-stimulated C57BL/6 mouse BMDM cells assessed as LDH release at 0.1 uM pretreated for 1 hr before LPS challenge after 8 hrs; type: cell-based
In short: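 Cells were compound-treated, and LPS (100 ng/mL) was added 1 h after the start of compound treatment for 8 h. Supernatant lactate dehydrogenase was measured as % LDH released, as a cell-death read-out. Comparison arms were no-LPS (compound 24 h) and untreated cells. Mean of 2 independent experiments, with standard deviation error bars.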

[10] = Induction of apoptosis in LPS-stimulated C57BL/6 mouse BMDM cells assessed as LDH release at 0.5 uM pretreated for 1 hr before LPS challenge after 24 hrs; type: cell-based; in short: as §1

Chain of NAD(P)H dehydrogenase [quinone] 1 (Mus musculus) (Q64669 whole entry): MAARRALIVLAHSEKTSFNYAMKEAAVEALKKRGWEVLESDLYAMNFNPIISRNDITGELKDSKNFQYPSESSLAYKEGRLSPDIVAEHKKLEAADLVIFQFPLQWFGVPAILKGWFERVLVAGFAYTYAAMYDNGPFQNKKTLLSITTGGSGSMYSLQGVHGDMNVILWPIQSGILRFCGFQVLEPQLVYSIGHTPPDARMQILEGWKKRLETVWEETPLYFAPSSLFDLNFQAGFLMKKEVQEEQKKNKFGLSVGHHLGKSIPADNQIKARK

| SMILES | IC50 (RAW264.7 [1]) | CD [2] | MNTC at 24 h [3] | also measured |
| --- | --- | --- | --- | --- |
| C#CC1(C)C=C(C#N)C(=O)CC1 (stereo not drawn) | 152 nM | 100 nM | – | – |
| COC(=O)C1(C)C=CC(=O)C(C#N)=C1 (stereo not drawn) | 58 nM | 320 nM | – | – |
| CC1(C)CC[C@]2(C(=O)O)CC[C@]3(C)[C@H](C(=O)C=C4[C@@]5(C)C=C(C#N)C(=O)C(C)(C)[C@@H]5CC[C@]43C)[C@@H]2C1 [BARDOXOLONE] | 16.5 nM | – | – | – |
| C=CC1(C)C=CC(=O)C(C#N)=C1 (stereo not drawn) | 170 nM | 150 nM | – | – |
| C#CC1(C)C=CC(=O)C(C#N)=C1 (stereo not drawn) | 5.8 nM | 22 nM | 500 nM | Ratio IC50 (RAW264.7 [4]): 2; Activity (BMDM [5]): Active; Activity [6]: Toxic; Activity (BMDM [7]): Active |
| CC#CC1(C)C=CC(=O)C(C#N)=C1 (stereo not drawn) | 7.3 nM | 33 nM | – | Ratio IC50 (RAW264.7 [4]): 2 |
| NC(=O)Nc1sc(-c2ccc(F)cc2)cc1C(N)=O | – | – | 500 nM | Activity (BMDM [5]): inactive; Activity [6]: Toxic; Activity (BMDM [7]): Active |
| CC1(C)C=C(C#N)C(=O)C(C)(C)C1 | 1900 nM | 1900 nM | – | – |
| C#C[C@]12C=C(C#N)C(=O)C=C1[C@@]1(C)C=C(C#N)C(=O)C(C)(C)[C@@H]1CC2 (racemic) | – | – | 100 nM | Activity (BMDM [8]): Active; Activity [9]: Not Active |
| CC1(C)C=CC(=O)C(C#N)=C1 | 305 nM | 150 nM | – | – |
| COC(=O)[C@]12CCC(C)(C)C[C@H]1[C@H]1C(=O)C=C3[C@@]4(C)C=C(C#N)C(=O)C(C)(C)[C@@H]4CC[C@@]3(C)[C@]1(C)CC2 [BARDOXOLONE METHYL] | – | – | 500 nM | Activity [10]: Not Active; Activity (BMDM [7]): Active |
| CC1(C#N)C=CC(=O)C(C#N)=C1 (stereo not drawn) | 219 nM | 58 nM | – | – |
